Screens deposited in PubChem by several laboratories.
An excerpt weighted towards active compounds, which were near 2.5% of everything screened.
MC4R antag cAMP = blocks human MC4R cAMP signaling; P32245; MC4R-expressing cells, MTII-stimulated cAMP, LANCE TR-FRET; inhibition, % at 6.5 µM; 360,000 compounds, 0.48% hits; AID 540295;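 active = inhibition above its plate's cutoff, the mean of tested wells on that plate plus 3 SD, cut at about 29% in these data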;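 also: 0% = Melanotan II alone and 100% = Melanotan II plus saturating MCL0020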
Target sequence (P32245 whole entry, looked up): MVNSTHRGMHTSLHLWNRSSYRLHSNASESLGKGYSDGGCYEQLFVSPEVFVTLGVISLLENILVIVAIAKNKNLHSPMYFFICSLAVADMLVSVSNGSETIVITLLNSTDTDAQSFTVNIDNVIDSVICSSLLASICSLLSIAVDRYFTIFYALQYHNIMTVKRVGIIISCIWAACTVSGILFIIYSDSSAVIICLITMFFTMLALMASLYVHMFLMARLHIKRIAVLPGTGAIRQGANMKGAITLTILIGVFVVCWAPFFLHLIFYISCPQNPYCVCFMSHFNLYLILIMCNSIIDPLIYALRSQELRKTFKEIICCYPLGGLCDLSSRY
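Material: U2OS-MC4R stable cell line | Reagent: Melanotan II challenge after compound preincubation | Doses: One concentration, 6.5 µM nominal | Incubation: 30-min compound preincubation, 1-h Melanotan II challenge, 1-h detection, room temperature | Signal: TR-FRET cAMP assay | Replicates: One well per compound, no replicates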
PG9 Ab binder = small molecules binding HIV-1 gp120 antibody PG9 | TR-FRET gp120-PG9 antibody binding | inhibition, % at 6.7 µM | 360,000 compounds, 0.43% hits | AID 624416; in the data active = inhibition above about 8.5%
NTR1 agonist = NTR1 (human) agonism. AID 493036. 330,000 compounds, 0.17% hits. NTR1-U2OS beta-arrestin-GFP spot imaging, agonist mode. activation, % at 20 µM;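 active = activation at or above 40% of the spot to cytoplasm intensity ratio, with at least 20 cells analyzed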;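 also: 0% = DMSO without peptide and 100% = 100 nM NTR1 peptide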
NR1D1 modulator = modulators of human Rev-erb alpha DNA binding | P20393 | Rev-erbα–FITC-DNA binding, fluorescence polarization, 90 min | activity, % at 10 µM | 370,000 compounds, 0.79% hits | AID 1259318;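 active = activity above about 14%, limit read from the data; passing the limit was not always enough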;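 also: 0% = DMSO wells with 35 nM protein and 100% = DMSO wells with 750 nM protein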
MC4R ag barr = activates human MC4R beta-arrestin recruitment; P32245; U2OS MC4R beta-arrestin complementation, luminescence; percent of melanotan II response, DMSO zero; activation, % at 8.9 µM; 360,000 compounds, 0.98% hits; AID 540308;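 active = activation above a per-plate cutoff, the mean activation of sample wells on that plate plus 3 SD, cut at about 8% in these data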
NR1D1 mod conf = confirmation of modulators of human Rev-erb alpha DNA binding; shares compounds with NR1D1 modulator; 3,000 compounds, 61% hits; activation, % at 25 µM; Rev-erb alpha FITC-DNA binding, fluorescence polarization, 90 min;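 active = activation at or above a set limit, or at least 3 SD above the negative control mean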;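 also: 0% = 35 nM protein with DMSO and 100% = 750 nM protein high control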
RORg DNA counter = counter-screen for Rev-erb alpha modulators: RORgamma DNA binding; shares compounds with NR1D1 modulator; purified RORgamma protein-FITC-DNA binding, fluorescence polarization; IC50, µM; 910 compounds, 8% hits; AID 1259320;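 active = Compounds whose fitted half-maximal concentration for disrupting protein-DNA binding is below 10 micromolar; the record names Rev-erb in its text, so the target is in doubt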
Starred values were filed as active, the others as inactive; i = inactive; · = not tested or not shown.

SMILES	MC4R antag cAMP	PG9 Ab binder	NTR1 agonist	NR1D1 modulator	MC4R ag barr	NR1D1 mod conf	others
CC(C)CCNC(=O)C1CCN(c2cncnc2)CC1	·	·	·	-3	·	·
CC(C)(C)S(=O)(=O)/C(C#N)=C/c1cccn1S(=O)(=O)c1ccccc1	17	2	·	17*	1	11*
C#CCNC(=O)C[C@H]1C[C@@]2(C(=O)OC)C(=C[C@H](C(C)C)O[C@@H]2C2CC2)N(CCC2=CCCCC2)C1=O	·	·	·	-2	·	·
Cc1ccc(-c2cc(C(F)(F)F)c(C#N)c(SCC(=O)O)n2)cc1	11	-3	-1	-2	-3	·
O=C(Nc1c(-c2ccccc2)nc2ncccn12)c1ccccc1	·	·	·	-1	·	·
Cc1ccc(-c2cc(-c3ccccc3Cl)c(C#N)c(N)n2)o1	9	-1	-1	0	-2	·
CC(C)CC1NC(=O)c2cc3ccccc3cc2-n2c1nc1ccc(Cl)cc1c2=O (stereo not drawn)	11	0	·	16*	1	1
O=C(Nc1ccccc1F)C1CCCC1	12	0	-1	-3	-4	·
CCN(CC)c1ccc(/C=C(/C#N)c2nc3ccccc3[nH]2)c(OC(C)C)c1	6	-1	-2	39*	-2	46*	RORg DNA counter=>40
CC(C)N1Cc2nnn(Cc3ccc(F)cc3)c2-c2cc(F)ccc2S1(=O)=O	·	·	·	2	·	·
COc1ccc(/C=C2\CC3(OC(=O)c4cccc(F)c4)CCCN2C3)cc1 (stereo not drawn)	·	·	·	7	·	·
O=C(c1cccc(Oc2ccccc2)c1)N1CCC(Oc2cccnc2)CC1	·	·	·	-6	·	·
O=C(NNc1nc2ccccc2s1)Nc1ccc(F)cc1	-9	0	1	-9	2	·
COc1ccc(N2C(=O)c3n[nH]c(C(C)C)c3C2c2ccc(C)cc2)cc1 (stereo not drawn)	·	0	·	-1	·	·
Cc1cc(C)c2c(N)c(C(=O)N/N=C/c3cccs3)sc2n1	15	2	28	80*	8	54*	RORg DNA counter=>40
CCC[C@H]1[C@@H](OC(=O)NCc2ccc(C(F)(F)F)cc2)CC[C@@]23CCCN2C(=O)CCC[C@@H]13	·	·	·	3	·	·
Brc1cccc(-c2nc3cccnc3nc2-c2cccc(Br)c2)c1	1	-1	19	14*	-1	6
C=CCSc1nc(-c2ccc3c(c2)OCO3)cc(C(F)(F)F)c1C#N	11	-2	5	25*	-2	20*
Cn1c(=S)[nH]c2ccccc21	-6	0	0	-1	-2	·
CCCCOc1ccc(N(CC(=O)NC2CCCCC2)C(=O)c2snc(C(N)=O)c2N)cc1	12	4	4	64*	-2	41*	RORg DNA counter=i
Cc1ccccc1OCC(=O)Nc1ccccc1N1CCCCC1	16	-3	27	17*	1	17
Cc1cccc(CN2C(=O)/C(=C\c3ccc(C(=O)NCCN4CCOCC4)cc3)Sc3ccccc32)c1	5	·	18	·	4	·
Cc1cc(C)cc(N(CC(=O)NC2CCC(C)CC2)S(=O)(=O)c2cccs2)c1 (stereo not drawn)	·	·	·	-6	·	·
CCOc1ccc(S(=O)(=O)c2c[nH]c3ccc(C)cc3c2=O)cc1	4	-1	-1	31*	-2	20*
CC(=O)Nc1sc(C)c(C)c1C(=O)OCC(=O)NCc1ccc(Cl)cc1	14	8	6	24*	-3	9
SMILES	MC4R antag cAMP	PG9 Ab binder	NTR1 agonist	NR1D1 modulator	MC4R ag barr	NR1D1 mod conf	others
COC(=O)[C@]12C[C@H](CC(=O)N3CCSCC3)C(=O)N(Cc3ccc4c(c3)OCO4)C1=C[C@H](COCc1ccccc1)O[C@@H]2C	·	-1	·	2	·	·
COc1ccc(C(=O)c2c(-c3ccc(OC)cc3)oc3ccc(-c4ccc(OC)nc4)cc23)cc1	10	-1	3	17*	0	2
O=S(=O)(NC1CCCCC1Oc1ccccc1)c1ccc(Cl)cc1 (stereo not drawn)	0	0	5	5	2	·
Cc1cc(-c2ccccc2)[nH]c(=O)c1S(=O)(=O)c1ccc(Cl)cc1	1	4	0	51*	-2	21*
CCOC(=O)c1sc(NC(=O)CN2C(=O)NC3(CCC(C)CC3)C2=O)c(C(=O)OCC)c1C (stereo not drawn)	-3	0	3	36*	0	20*
COc1cc(OC)c(N(C)S(=O)(=O)c2cccc(C(=O)OCc3c(C)noc3C)c2)cc1Cl	0	0	3	23*	-2	37*	RORg DNA counter=i
COc1ccccc1C(=O)Nc1nc(-c2ccc(S(=O)(=O)N3CCOCC3)cc2)cs1	9	1	25	43*	-1	29*
Cc1ccc(Nc2nc(C)cc(C)c2C#N)c(C)c1	1	1	·	-9	-1	·
N#CC(C#N)=C1C=C2C=C(N3CCCCCC3)CCC2CC1 (stereo not drawn)	0	-10	·	273*	4	167*	RORg DNA counter=>40
COc1ccc(NC(=O)CCCn2cc([N+](=O)[O-])cn2)cc1	7	2	-1	26*	-1	0
O=C(NCc1ccco1)c1ccc(Cn2c(=O)c3ccccc3n(Cc3cccc(F)c3)c2=O)cc1	2	-1	0	53*	-1	37*	RORg DNA counter=i
CC(C)(C)C(=O)Nc1ccc2oc(-c3cc(F)c(F)cc3Cl)nc2c1	8	1	2	22*	2	14
OCc1cn(-c2ccccc2)nc1-c1ccc(-c2nn(-c3ccccc3)cc2CO)cc1	2	-2	12	16*	7	8
CN(C)CCNc1ccc2ncn3c4ccc(O)cc4c(=O)c1c23	-28	-23	·	20*	-1	24*
CN1CCCN(C(=O)C2CCCN(C(=O)c3ccc4c(c3)NC(=O)CS4)C2)CC1 (stereo not drawn)	·	·	·	-4	·	·
Cc1ccc(N=Nc2c(=O)[nH]n3c(C)cc(C)nc23)cc1	-26	-12	0	17*	-2	4
C=CCN1[C@@H](Cc2ccccc2)COc2cccc(N3CCCC3)c2S1(=O)=O	·	·	·	1	·	·
COc1ccc(NC(=O)CSc2nnc(-c3ccccn3)n2N)c(OC)c1	-2	-2	0	-3	1	·
CCOC(=O)c1cc2sc(C)cc2n1CC(=O)Nc1ccc2c(c1)OCCO2	-1	1	2	3	3	·
CCC(C)(C)NC(=O)CN(Cc1ccc2c(c1)OCO2)C(=O)CCC(=O)Nc1nccs1	-1	-1	2	-10	-1	·
COc1ccc(C(=O)/C=C/C(=O)N(Cc2ccc3c(c2)OCO3)C(C(=O)NC2CCCCC2)c2ccncc2)c(O)c1 (stereo not drawn)	4	0	4	1	0	·
O=C(Nc1ccc(O)c(-c2nc3ccccc3s2)c1)C1=COCCO1	-6	0	11	494*	3	259*	RORg DNA counter=>40
COc1cccc(C2CC(c3ccccc3Cl)Nc3nc(N)nn32)c1 (stereo not drawn)	10	2	-1	5	3	·
